In ChEMBL document CHEMBL1135739, “Radiolabeled amino acids for tumor imaging with PET: radiosynthesis and biological evaluation of 2-amino-3-[18F]fluoro-2-methylpropanoic acid and 3-[18F]fluoro-2-methyl-2-(methylamino)propanoic acid” (J Med Chem, 2002):

Legend:
Rattus norvegicus [1] = species on record: Rattus norvegicus; assay: Radioactivity distribution in testis of normal fischer rat after injection of [18F]fluoro-2-methylpropanoic acid after 5 min.; format: ADME, organism-based; conditions: in vivo
Summary of the method: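 Male Fischer 344 rats (200–250 g), fed ad libitum, under intramuscular ketamine:xylazine anesthesia, got ~85 μCi radiotracer in 0.3 mL sterile water by tail-vein catheter. Groups of four were killed at 5, 30, 60 or 120 min. Dissected tissues were weighed and gamma-counted with dose standards. Counts were decay-corrected and given as %ID/g, mean ± standard error. Tissues were compared by one-way ANOVA.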

Rattus norvegicus [2] = species on record: Rattus norvegicus; assay: Radioactivity distribution in lung of normal fischer rat after injection of [18F]fluoro-2-methylpropanoic acid after 120 min.; format: ADME, organism-based; conditions: in vivo, 2 h
Summary of the method: (§1)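 Male Fischer 344 rats (200–250 g), fed ad libitum, anesthetized with intramuscular ketamine:xylazine (1:1, 0.1 mL/100 g). About 85 μCi tracer in 0.3 mL sterile water was given by tail-vein catheter. Groups of four were killed at 5, 30, 60 or 120 min. Tissues were weighed and gamma-counted against dose standards, decay-corrected, and expressed as %ID/g (mean ± standard error).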

Rattus norvegicus [3] = species on record: Rattus norvegicus; assay: Radioactivity distribution in lung of normal fischer rat after injection of [18F]-fluoro-2-methylpropanoic acid after 60 min.; format: ADME, organism-based; conditions: in vivo, 1 h; summary of the method: as §1
Rattus norvegicus [4] = species on record: Rattus norvegicus; assay: Radioactivity distribution in lung of tumor-bearing fischer rat after injection of [18F]-fluoro-2-methylpropanoic acid after 120 min; format: ADME, organism-based; conditions: in vivo, 2 h
Summary of the method: (§2)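 Male Fischer 344 rats carried intracranial 9L gliosarcoma, stereotactically implanted (4×10^4 cells) and used 17–19 days later. Awake, restrained animals received about 35 μCi tracer in 0.3 mL sterile water via the tail vein and were killed at 5, 60 or 120 min (n = 4–5). Tissues were weighed, gamma-counted, decay-corrected and reported as %ID/g ± standard error.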

Rattus norvegicus [5] = species on record: Rattus norvegicus; assay: Radioactivity distribution in pancreas of normal fischer rat after injection of [18F]fluoro-2-methylpropanoic acid after 30 min.; format: ADME, organism-based; conditions: in vivo, 0.5 h; summary of the method: as §1
Rattus norvegicus [6] = species on record: Rattus norvegicus; assay: Radioactivity distribution in pancreas of normal fischer rat after injection of [18F]fluoro-2-methylpropanoic acid after 60 min.; format: ADME, organism-based; conditions: in vivo, 1 h; summary of the method: as §1
Rattus norvegicus [7] = species on record: Rattus norvegicus; assay: Radioactivity distribution in lung of tumor-bearing fischer rat after injection of [18F]-fluoro-2-methylpropanoic acid after 5 min; format: ADME, organism-based; conditions: in vivo; summary of the method: as §2
Rattus norvegicus [8] = species on record: Rattus norvegicus; assay: Radioactivity distribution in bone of normal fischer rat after injection of [18F]-fluoro-2-methylpropanoic acid after 30 min.; format: ADME, organism-based, Bone element; conditions: in vivo, 0.5 h
Summary of the method: (§3)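 Normal male Fischer 344 rats (200–250 g), anesthetized with i.m. ketamine:xylazine (1:1), got ~85 μCi of tracer in 0.3 mL sterile water i.v. via tail-vein catheter. Groups of four were killed at 5, 30, 60 or 120 min. Tissues were weighed and gamma-counted against dose standards, and counts were decay-corrected to %ID/g. Results are mean ± standard error (n = 4), compared by one-way ANOVA.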

Rattus norvegicus [9] = species on record: Rattus norvegicus; assay: Radioactivity distribution in heart of normal fischer rat after injection of [18F]fluoro-2-methylpropanoic acid after 120 min.; format: ADME, organism-based; conditions: in vivo, 2 h; summary of the method: as §3
Rattus norvegicus [10] = species on record: Rattus norvegicus; assay: Radioactivity distribution in heart of tumor-bearing fischer rat after injection of [18F]fluoro-2-methylpropanoic acid after 60 min; format: ADME, organism-based; conditions: in vivo, 1 h
Summary of the method: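 Male Fischer 344 rats carried intracranial 9L gliosarcoma, implanted stereotactically (4×10^4 cells) and used 17–19 days later. Awake restrained rats got ~35 μCi of tracer in 0.3 mL sterile water by tail-vein injection and were killed at 5, 60 or 120 min. Tissues were weighed and gamma-counted, and counts were decay-corrected to %ID/g. Results are mean ± standard error; n = 4 at 5 and 120 min, n = 5 at 60 min.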

Rattus norvegicus [11] = species on record: Rattus norvegicus; assay: Radioactivity distribution in liver of normal fischer rat after injection of [18F]-fluoro-2-methylpropanoic acid after 120 min.; format: ADME, organism-based; conditions: in vivo, 2 h; summary of the method: as §1
Rattus norvegicus [12] = species on record: Rattus norvegicus; assay: Radioactivity distribution in liver of normal fischer rat after injection of [18F]fluoro-2-methylpropanoic acid after 60 min.; format: ADME, organism-based; conditions: in vivo, 1 h; summary of the method: as §1

## CC(N)(C[18F])C(=O)O.Cl (configuration not stated)
Rattus norvegicus [1]
  ID/g: 0.17%
Rattus norvegicus [2]
  ID/g: 0.37%
Rattus norvegicus [3]
  ID/g: 0.44%
Rattus norvegicus [4]
  ID/g: 0.24%
Rattus norvegicus [5]
  ID/g: 2.93%
Rattus norvegicus [6]
  ID/g: 2.95%
Rattus norvegicus [7]
  ID/g: 0.84%
Rattus norvegicus [8]
  ID/g: 0.22%
Rattus norvegicus [9]
  ID/g: 0.23%
Rattus norvegicus [10]
  ID/g: 0.33%
Rattus norvegicus [11]
  ID/g: 0.48%
Rattus norvegicus [12]
  ID/g: 0.5%
